Test results taken from PubChem BioAssay AID463152 (The Scripps Research Institute Molecular Screening Center, 2010).

Molecular target: Nuclear receptor ROR-alpha (Homo sapiens) (UniProt P35398)
Assay: dose-dependent lowering of GAL4-RORa luciferase – cell-based, luminescence, assay provider, RORA inverse agonist project, dose response (AID 463152)
Conditions: HEK293T GAL4-RORa LBD luciferase reporter, 20 h
In short: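 Test system: HEK293T with GAL4-RORα LBD and UAS-luciferase reporter; Timing: 20 h compound treatment; Detection: luciferase luminescence; Measure: IC50 from four-parameter fit of signal relative to DMSO; Control set: DMSO-treated wells as reference; Replicates: n of 8.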

Nuclear receptor ROR-alpha (Homo sapiens), sequence (P35398 whole entry, looked up, the tested form may be a part): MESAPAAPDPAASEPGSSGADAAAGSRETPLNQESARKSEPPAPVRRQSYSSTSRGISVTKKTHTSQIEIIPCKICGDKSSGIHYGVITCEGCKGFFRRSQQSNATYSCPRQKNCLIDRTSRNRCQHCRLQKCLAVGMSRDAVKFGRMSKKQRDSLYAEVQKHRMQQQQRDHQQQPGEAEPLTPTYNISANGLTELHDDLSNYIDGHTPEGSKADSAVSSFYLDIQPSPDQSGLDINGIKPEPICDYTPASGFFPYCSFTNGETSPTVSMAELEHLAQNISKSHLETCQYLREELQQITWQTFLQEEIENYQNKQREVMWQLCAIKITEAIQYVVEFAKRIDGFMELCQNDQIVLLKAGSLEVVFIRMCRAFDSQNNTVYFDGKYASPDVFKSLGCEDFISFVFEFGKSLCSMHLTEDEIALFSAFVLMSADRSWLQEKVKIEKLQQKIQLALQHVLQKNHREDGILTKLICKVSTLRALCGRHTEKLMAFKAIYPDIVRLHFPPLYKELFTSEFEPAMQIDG

IC50: 0.48 µM
Compound: O=S(=O)(Nc1ccc(C(O)(C(F)(F)F)C(F)(F)F)cc1)c1cccs1
